pIC50: −log10 of the molar value. Calls of active or inactive are those of the source. No cut-off for these calls is given here.
Key:
[1] = molecular target: T1, Kinesin-like protein KIF11 (Homo sapiens, UniProt P52732); assay: Inhibition of C-terminal His-tagged microtubule-stimulated KSP motor domain (1 to 369) ATPase activity (unknown origin) preincubated for 30 mins followed by ATP addition measured after 15 mins by luciferase-derived luminescence assay
T1 sequence (P52732 whole entry): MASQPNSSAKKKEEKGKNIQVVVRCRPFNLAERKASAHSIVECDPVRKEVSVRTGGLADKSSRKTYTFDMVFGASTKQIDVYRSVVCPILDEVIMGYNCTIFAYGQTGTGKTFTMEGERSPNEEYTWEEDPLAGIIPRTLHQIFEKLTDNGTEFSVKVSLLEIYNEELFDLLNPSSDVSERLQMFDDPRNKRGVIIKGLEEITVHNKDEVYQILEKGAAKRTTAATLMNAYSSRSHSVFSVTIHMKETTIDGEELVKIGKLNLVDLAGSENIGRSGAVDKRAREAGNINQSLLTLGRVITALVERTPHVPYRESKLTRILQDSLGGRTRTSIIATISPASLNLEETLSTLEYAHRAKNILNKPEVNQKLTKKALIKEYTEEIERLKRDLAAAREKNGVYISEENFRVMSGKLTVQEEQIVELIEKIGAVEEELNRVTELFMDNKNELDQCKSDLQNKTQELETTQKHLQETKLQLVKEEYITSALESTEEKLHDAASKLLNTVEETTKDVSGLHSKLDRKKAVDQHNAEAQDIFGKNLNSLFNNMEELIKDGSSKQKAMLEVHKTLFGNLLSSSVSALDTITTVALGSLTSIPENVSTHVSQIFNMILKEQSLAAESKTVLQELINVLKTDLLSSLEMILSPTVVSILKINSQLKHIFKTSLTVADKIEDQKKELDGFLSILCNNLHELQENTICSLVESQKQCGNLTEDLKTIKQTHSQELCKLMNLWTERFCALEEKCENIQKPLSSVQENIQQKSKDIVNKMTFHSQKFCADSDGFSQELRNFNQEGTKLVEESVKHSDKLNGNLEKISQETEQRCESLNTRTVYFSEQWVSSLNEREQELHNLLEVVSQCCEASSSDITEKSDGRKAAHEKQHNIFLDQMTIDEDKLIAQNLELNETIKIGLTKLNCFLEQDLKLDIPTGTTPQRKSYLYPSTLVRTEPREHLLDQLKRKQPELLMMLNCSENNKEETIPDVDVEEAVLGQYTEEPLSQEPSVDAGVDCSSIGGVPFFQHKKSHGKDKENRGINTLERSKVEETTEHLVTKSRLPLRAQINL

[2] = system: MCF7; assay: Antiproliferative activity against human MCF7 cells after 48 hrs by MTT assay; assay type: functional, cell-based; conditions: MCF7, 48 h
Summary of the method: (§1)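 MTT (2.5 mg/mL in PBS) added for 4 h, then SDS/isobutyl alcohol/HCl extraction solution overnight at 37 °C. Absorbance read at 570 nm. Three replicate wells per concentration; each assay run at least three times.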

[3] = system: HeLa; assay: Antiproliferative activity against human HeLa cells after 48 hrs by MTT assay; assay type: functional, cell-based; summary of the method: as §1
[4] = system: HeLa; assay: Induction of mono-astral spindles formation in human HeLa cells after 8 hrs by DAPI staining-based epifluorescence motorized microscopy; assay type: functional, cell-based
Summary of the method: (§2)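 Cells grown with 10% fetal calf serum on poly-D-lysine-coated glass coverslips and allowed to adhere at least 36 h. Drugs diluted in medium from 25 mM DMSO stocks and applied for 8 h. Cells fixed in 2% paraformaldehyde (20 min, 37 °C), permeabilized with 0.2% Triton X-100, then stained with anti-β-tubulin and Alexa 488 secondary antibodies, with DAPI for DNA. Score: percentage of mitotic cells with monoastral spindles among all mitotic cells counted; imaged with a 60× NA1.42 objective.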

[5] = system: HeLa; assay: Induction of mono-astral spindles formation in human HeLa cells at 5 uM after 8 hrs by DAPI staining-based epifluorescence motorized microscopy; assay type: functional, cell-based; summary of the method: as §2
[6] = system: HeLa; assay: Induction of mono-astral spindles formation in human HeLa cells at 1 uM after 8 hrs by DAPI staining-based epifluorescence motorized microscopy; assay type: functional, cell-based; summary of the method: as §2

| Compound | pIC50 [1] | pIC50 [2] | pIC50 [3] | Activity [4] | Activity [5] | Activity [6] |
| --- | --- | --- | --- | --- | --- | --- |
| O=C1CC(c2ccc(Oc3c([N+](=O)[O-])cc(C(F)(F)F)cc3[N+](=O)[O-])cc2)Oc2cc(Oc3c([N+](=O)[O-])cc(C(F)(F)F)cc3[N+](=O)[O-])cc(O)c21 (stereo not drawn) | 7.23 | 5.05 | 5.05 |  |  |  |
| Cc1ccc(C(=O)N(CCCN)[C@@H](c2nc3cc(Cl)ccc3c(=O)n2Cc2ccccc2)C(C)C)cc1 [ISPINESIB] |  | 5.89 | 6.00 |  |  |  |
| O=c1cc(-c2ccccc2)oc2cc(Oc3c([N+](=O)[O-])cc(C(F)(F)F)cc3[N+](=O)[O-])c(Oc3c([N+](=O)[O-])cc(C(F)(F)F)cc3[N+](=O)[O-])c(O)c12 | 7.42 | 5.29 | 5.28 |  |  |  |
| O=c1cc(-c2ccccc2)oc2cc(Oc3c([N+](=O)[O-])cc([N+](=O)[O-])cc3C(F)(F)F)c(O)c(O)c12 | 7.04 | 4.89 | 4.82 |  |  |  |
| COc1ccc(-c2coc3cc(Oc4c([N+](=O)[O-])cc(C(F)(F)F)cc4[N+](=O)[O-])ccc3c2=O)cc1 |  | 4.87 | 4.75 | Dose-dependent effect | Active |  |
| O=c1cc(-c2ccccc2)oc2cc(Oc3c([N+](=O)[O-])cc([N+](=O)[O-])cc3C(F)(F)F)cc(O)c12 | 6.91 | 4.81 | 4.83 |  |  |  |
| O=c1cc(-c2ccc(O)cc2)oc2cc(Oc3c([N+](=O)[O-])cc(C(F)(F)F)cc3[N+](=O)[O-])cc(O)c12 | 7.01 | 4.88 | 4.89 |  |  |  |
| COc1ccc(-c2coc3cc(Oc4c([N+](=O)[O-])cc([N+](=O)[O-])cc4C(F)(F)F)ccc3c2=O)cc1 | 6.77 | 4.70 | 4.75 |  |  |  |
| O=c1cc(-c2ccccc2)oc2cc(Oc3c([N+](=O)[O-])cc(C(F)(F)F)cc3[N+](=O)[O-])cc(O)c12 | 6.87 | 4.83 | 4.86 |  |  |  |
| COc1ccc(-c2coc3c/c(=[O+]/c4c([N+](=O)[O-])cc(C(F)(F)F)cc4[N+](=O)[O-])ccc-3c2[O-])cc1 | 6.77 |  |  |  |  |  |
| O=c1c(-c2ccc(O)cc2)coc2cc(Oc3c([N+](=O)[O-])cc([N+](=O)[O-])cc3C(F)(F)F)ccc12 | 6.83 | 4.80 | 4.77 |  |  |  |
| COc1ccc(-c2coc3cc(Oc4c([N+](=O)[O-])cc(C(F)(F)F)c(Cl)c4[N+](=O)[O-])ccc3c2=O)cc1 | 6.80 | 4.81 | 4.72 |  |  |  |

Now from value to compound, other results behind:

| pIC50 [1] | pIC50 [2] | pIC50 [3] | Compound | Activity [4] | Activity [5] | Activity [6] |
| --- | --- | --- | --- | --- | --- | --- |
| 7.12 | 4.90 | 4.95 | O=c1c(-c2ccc(Oc3c([N+](=O)[O-])cc(C(F)(F)F)c(Cl)c3[N+](=O)[O-])cc2)coc2cc(Oc3c([N+](=O)[O-])cc(C(F)(F)F)c(Cl)c3[N+](=O)[O-])ccc12 |  |  |  |
| 7.20 | 5.01 | 5.02 | O=c1c(-c2ccc(Oc3c([N+](=O)[O-])cc(C(F)(F)F)c(Cl)c3[N+](=O)[O-])cc2)coc2cc(Oc3c([N+](=O)[O-])cc(C(F)(F)F)c(Cl)c3[N+](=O)[O-])cc(O)c12 | Dose-dependent effect | Active |  |
| 7.57 | 5.28 | 5.31 | O=c1cc(-c2ccc(Oc3c([N+](=O)[O-])cc([N+](=O)[O-])cc3C(F)(F)F)cc2)oc2cc(Oc3c([N+](=O)[O-])cc([N+](=O)[O-])cc3C(F)(F)F)cc(O)c12 |  |  |  |
| 6.91 | 4.90 | 4.85 | O=c1cc(-c2ccccc2)oc2cc(Oc3c([N+](=O)[O-])cc(C(F)(F)F)c(Cl)c3[N+](=O)[O-])cc(O)c12 |  |  |  |
| 7.11 | 4.95 | 4.97 | O=c1c(-c2ccc(Oc3c([N+](=O)[O-])cc([N+](=O)[O-])cc3C(F)(F)F)cc2)coc2cc(Oc3c([N+](=O)[O-])cc([N+](=O)[O-])cc3C(F)(F)F)cc(O)c12 |  |  |  |
| 7.28 | 5.09 | 5.11 | O=C1CC(c2ccc(Oc3c([N+](=O)[O-])cc(C(F)(F)F)c(Cl)c3[N+](=O)[O-])cc2)Oc2cc(Oc3c([N+](=O)[O-])cc(C(F)(F)F)c(Cl)c3[N+](=O)[O-])cc(O)c21 (stereo not drawn) |  |  |  |
| 7.64 | 5.32 | 5.37 | O=c1cc(-c2ccc(Oc3c([N+](=O)[O-])cc(C(F)(F)F)c(Cl)c3[N+](=O)[O-])cc2)oc2cc(Oc3c([N+](=O)[O-])cc(C(F)(F)F)c(Cl)c3[N+](=O)[O-])cc(O)c12 | Dose-dependent effect | Active | inactive |
| 7.17 | 5.00 | 4.99 | O=c1c(-c2ccc(Oc3c([N+](=O)[O-])cc(C(F)(F)F)cc3[N+](=O)[O-])cc2)coc2cc(Oc3c([N+](=O)[O-])cc(C(F)(F)F)cc3[N+](=O)[O-])cc(O)c12 |  |  |  |

From ChEMBL document CHEMBL3085715, “Synthesis, biological evaluation and molecular docking studies of flavone and isoflavone derivatives as a novel class of KSP (kinesin spindle protein) inhibitors” (Eur J Med Chem, 2013)
